Source: ChEMBL document CHEMBL5329223, “Newly synthesized 6-substituted piperazine/phenyl-9-cyclopentyl containing purine nucleobase analogs act as potent anticancer agents and induce apoptosis via inhibiting Src in hepatocellular carcinoma cells” (RSC Med Chem, 2023)
Activity calls are given as the source filed them. No cut-off for these calls is given here.

What was measured:
PLC = test: Cytotoxicity against human PLC cells assessed as cell growth inhibition incubated for 72 hrs by SRB assay; type: functional, cell-based
Outline: (§1)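 Cells seeded at 1000–3000 per well, treated after 24 h with 2.5–40 μM (40, 20, 10, 5, 2.5 μM) for 72 h, in duplicate or triplicate; DMSO negative control. Fixed with 10% TCA 1 h at 4 °C, stained with 0.4% SRB in 1% acetic acid, dye solubilized in 10 mM TBS, A515 read; OD normalized to DMSO control, IC50 from growth-inhibition curves.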

Huh-7 [1] = test: Cytotoxicity against human Huh-7 cells assessed as cell growth inhibition incubated for 72 hrs by SRB assay; type: functional, cell-based; details: for IC50: Huh-7, 72 h; outline: as §1
SNU-182 = test: Cytotoxicity against human SNU-182 cells assessed as cell growth inhibition incubated for 72 hrs by SRB assay; type: functional, cell-based; details: for IC50: SNU-182, 72 h; outline: as §1
[2] = Cytotoxicity against human FOCUS cells assessed as cell growth inhibition incubated for 72 hrs by SRB assay; type: functional, cell-based; outline: as §1
HepG2 = test: Cytotoxicity against human HepG2 cells assessed as cell growth inhibition incubated for 72 hrs by SRB assay; type: functional, cell-based; details: HepG2, 72 h; outline: as §1
SNU-423 = test: Cytotoxicity against human SNU-423 cells assessed as cell growth inhibition incubated for 72 hrs by SRB assay; type: functional, cell-based; details: SNU-423, 72 h; outline: as §1
SNU-387 = test: Cytotoxicity against human SNU-387 cells assessed as cell growth inhibition incubated for 72 hrs by SRB assay; type: functional, cell-based; details: SNU-387, 72 h; outline: as §1
Mahlavu [3] = test: Cytotoxicity against human Mahlavu cells assessed as cell growth inhibition incubated for 72 hrs by SRB assay; type: functional, cell-based; outline: as §1
HCT-116 = test: Cytotoxicity against human HCT-116 cells assessed as cell growth inhibition incubated for 72 hrs by SRB assay; type: functional, cell-based; details: for IC50: HCT-116, 72 h; outline: as §1
SNU-475 = test: Cytotoxicity against human SNU-475 cells assessed as cell growth inhibition incubated for 72 hrs by SRB assay; type: functional, cell-based; details: SNU-475, 72 h; outline: as §1
SNU-398 = test: Cytotoxicity against human SNU-398 cells assessed as cell growth inhibition incubated for 72 hrs by SRB assay; type: functional, cell-based; details: SNU-398, 72 h; outline: as §1
MCF7 = test: Cytotoxicity against human MCF7 cells assessed as cell growth inhibition incubated for 72 hrs by SRB assay; type: functional, cell-based; details: for IC50: MCF7, 72 h; outline: as §1
Hep 3B2 = test: Cytotoxicity against human Hep3B cells assessed as cell growth inhibition incubated for 72 hrs by SRB assay; type: functional, cell-based; outline: as §1
SNU-449 = test: Cytotoxicity against human SNU-449 cells assessed as cell growth inhibition incubated for 72 hrs by SRB assay; type: functional, cell-based; details: SNU-449, 72 h; outline: as §1
Mahlavu [4] = test: Upregulation of intracellular ATP level in human Mahlavu cells at 5 uM incubated for 72 hrs by Kinase Glo assay; type: functional, cell-based
Outline: (§2)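 Huh7 and Mahlavu cells grown 24 h, then treated with 5 μM for 72 h. Lysates protein-normalized by Bradford; ATP read by Kinase-Glo Plus luminescence per kit protocol. Staurosporine positive control, DMSO negative control.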

Huh-7 [5] = test: Induction of cell cycle arrest in human Huh-7 cells assessed as increase in accumulation of cells at subG1 phase at 5 uM incubated for 72 hrs by PI staining based flow cytometry; type: functional
Outline: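 Huh7 and Mahlavu cells serum-starved 24 h to synchronize, then given 5 μM or DMSO in fresh growth medium for 72 h. Trypsinized, fixed in ice-cold 70% ethanol at least 3 h at −20 °C, PI-stained with a cell cycle kit, analyzed by flow cytometry for SubG1.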

Huh-7 [6] = test: Cytotoxicity against human Huh-7 cells assessed as cell growth inhibition at 0.625 to 5 uM measured upto 72 hrs by RT-CES analysis; type: functional, cell-based; details: dose 0.625-5 µM
Outline: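 Huh7 cells, 2000 per well, treated 24 h after seeding alongside DMSO control; cell index from impedance recorded every 30 min; plots for each concentration normalized to DMSO-treated cells.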

Huh-7 [7] = test: Induction of apoptosis in human Huh-7 cells assessed as increase in PARP-1 cleavage at 5 uM incubated for 72 hrs by Western blot analysis; type: functional, cell-based
Outline: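 Huh7 cells (300 000 per dish) treated 24 h after seeding with 5 μM or DMSO for 72 h. Immunoblot for PARP-1, phospho-Src Tyr416, Src, Rb, phospho-Rb Ser807/811, Cdk2; calnexin and actin as loading controls.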

Huh-7 [8] = test: Upregulation of intracellular ATP level in human Huh-7 cells at 5 uM incubated for 72 hrs by Kinase Glo assay; type: functional, cell-based; outline: as §2
Huh-7 [9] = test: Induction of morphological changes in human Huh-7 cells assessed as horseshoe-like condensed nuclei at 5 uM incubated for 72 hrs by Hoechst 33258 dye based microscopy; type: functional, cell-based
Outline: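 Huh7 cells on coverslips (50 000 per well) given 5 μM or DMSO 24 h after seeding for 72 h; permeabilized with ice-cold methanol 10 min, Hoechst 33258 stain 5 min in the dark, imaged by fluorescence microscopy with 40× objective.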

Row | Compound | IC50 (PLC) [µM] | IC50 (Huh-7 [1]) [µM] | IC50 [2] [µM] | IC50 (HepG2) [µM] | IC50 (SNU-423) [µM] | IC50 (SNU-387) [µM] | IC50 (Mahlavu [3]) [µM] | IC50 (HCT-116) [µM] | IC50 (SNU-475) [µM] | IC50 (SNU-398) [µM] | IC50 (MCF7) [µM] | IC50 (Hep 3B2) [µM] | IC50 (SNU-449) [µM] | also measured
1 | O=S(=O)(c1ccc(Br)cc1)N1CCN(c2ncnc3c2ncn3C2CCCC2)CC1 | 9.2 | 8 | 15.9 | 6.3 | 10.5 | 15.9 | 20.5 | 8.4 | 9 | 4 | 6.5 | 4.3 | 8.5 | IC50 (SNU-182): 60.6 µM
2 | COc1ccc(N2CCN(c3ncnc4c3ncn4C3CCCC3)CC2)cc1 | 9.3 | 1.3 | 2.6 | 0.3 | 15 | 38 | 0.6 | 5 | 13 | 0.3 | 1 | 0.3 | 2 | Activity (Mahlavu [4]): inactive; Activity (Huh-7 [5]): Active; IC50 (SNU-182): 13 µM; growth inhibition (GI) (Huh-7 [6]): Active; Activity (Huh-7 [7]): Active; Activity (Huh-7 [8]): inactive; Activity (Huh-7 [9]): Active
3 | Cc1ccc(N2CCN(c3ncnc4c3ncn4C3CCCC3)CC2)cc1 | 20.7 | 1.4 | 5 | 0.9 | 17.5 | 88 | 4.2 | 1.9 | 17.7 | 1.9 | 6.4 | 3.1 | 17 | IC50 (SNU-182): 61 µM
4 | Cc1ccc(-c2ncnc3c2ncn3C2CCCC2)cc1 |  | 23.8 |  |  |  |  |  | 22.4 |  |  | 17.7 |  |  | 
5 | COc1ccc(-c2ncnc3c2ncn3C2CCCC2)cc1 |  | 10.6 |  |  |  |  |  | 39 |  |  | 19.5 |  |  | 
6 | COc1ccc(S(=O)(=O)N2CCN(c3ncnc4c3ncn4C3CCCC3)CC2)cc1 | 84.6 | 7.1 | 10.1 | 2.7 | 6.8 | 15.8 | 9 | 10.4 | 57.5 | 6.9 | 8.6 | 71.8 | 20 | growth inhibition (GI) (SNU-182): inactive
7 | O=S(=O)(c1ccc(Cl)cc1)N1CCN(c2ncnc3c2ncn3C2CCCC2)CC1 |  | 34.4 |  |  |  |  |  | 44.8 |  |  | 10.5 |  |  | 
8 | Brc1ccc(-c2ncnc3c2ncn3C2CCCC2)cc1 |  | 16 |  |  |  |  |  |  |  |  | 56.1 |  |  | inhibition (HCT-116): inactive
9 | CN[C@@H]1C[C@H]2O[C@@](C)([C@@H]1OC)n1c3ccccc3c3c4c(c5c6ccccc6n2c5c31)C(=O)NC4 |  |  |  |  |  |  |  |  |  |  |  |  |  | Activity (Mahlavu [4]): inactive; Activity (Huh-7 [8]): inactive
10 | FC(F)(F)Oc1ccc(-c2ncnc3c2ncn3C2CCCC2)cc1 |  | 15.1 |  |  |  |  |  | 26.3 |  |  | 24 |  |  | 
11 | Fc1ccc(-c2ncnc3c2ncn3C2CCCC2)cc1 |  | 6.7 |  |  |  |  |  | 6.1 |  |  | 15.6 |  |  | 
12 | CC(C)c1ccc(S(=O)(=O)N2CCN(c3ncnc4c3ncn4C3CCCC3)CC2)cc1 |  | 14.7 |  |  |  |  |  | 11.5 |  |  | 17.2 |  |  | 
13 | OC[C@H]1O[C@@H](n2cnc3c2N=CNC[C@H]3O)C[C@@H]1O |  |  |  |  |  |  |  |  |  |  |  |  |  | growth inhibition (GI) (Huh-7 [1]): inactive; growth inhibition (GI) (HCT-116): inactive; growth inhibition (GI) (MCF7): inactive
